In ChEMBL document CHEMBL2429791, “Preparation of asymmetric urea derivatives that target prostate-specific membrane antigen for SPECT imaging” (J Med Chem, 2013):

How the values were obtained:
Lung = test: Biodistribution in lung of C.B.-17/Icr +/+ Jcl mouse xenografted with human LNCAP and PC3 cells at 25.9 MBq, iv after 6 hrs; format: ADME, organism-based; conditions: in vivo
Method in brief: (§1)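 Radioiodinated (¹²⁵I) tracer given by tail-vein injection to mice bearing LNCaP (left shoulder) and PC-3 (right shoulder) xenografts, 22–24 g, grown to about 5–10 mm. Groups of n=4 were decapitated at 2 min, 30 min, 1 h, 3 h or 6 h. Tissues were weighed and counted, and uptake was expressed as %ID/g (mean ± SD).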

Serum = test: Drug degradation in C.B.-17/Icr +/+ Jcl mouse serum after 6 hrs; format: ADME, cell-free
Method in brief: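 Serum came from heart blood of isoflurane-anesthetized male C.B.-17/Icr +/+ mice (20–22 g), centrifuged at 1,500 × g and stored at −80 °C. ¹²⁵I tracer was incubated in serum at 37 °C, then methanol was added. The sample was centrifuged at 5,000 × g, passed through a 0.45 μm filter, and analyzed by radio-HPLC for intact tracer versus degradation peaks.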

[1] = biological target: Glutamate carboxypeptidase 2 (Homo sapiens, UniProt Q04609); test: Binding affinity to PSMA in human LNCaP cells after 1 hr by gamma counting; format: cell-based
Method in brief: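 LNCaP cells plated at 4 × 10⁵ cells/well and grown 48 h (37 °C/5% CO₂), then washed with RPMI 1640 containing 0.5% BSA. Saturation binding used ¹²⁵I-labelled ligand (specific activity 81.4 kBq/nmol), 1 h at 37 °C; nonspecific binding measured with 100 µM non-radioactive iodinated compound. Cells washed, lysed in 0.2 N NaOH, gamma-counted; Kd from Scatchard plots.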

Spleen [2] = test: Biodistribution in spleen of C.B.-17/Icr +/+ Jcl mouse xenografted with human LNCAP and PC3 cells at 25.9 MBq, iv after 6 hrs; format: ADME, organism-based; conditions: in vivo; method in brief: as §1
PC-3 = test: Biodistribution in PC3 cells in C.B.-17/Icr +/+ Jcl mouse xenografted with human LNCAP and PC3 cells at 25.9 MBq, iv after 3 hrs; format: ADME, organism-based; conditions: in vivo
Method in brief: (§2)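 ¹²⁵I-labelled tracer given iv by tail vein to mice (22–24 g) bearing LNCaP (left shoulder) and PC-3 (right shoulder) xenografts of about 5–10 mm, grown from 1–5 × 10⁶ cells in 1:1 Matrigel. n=4 per time point; decapitated at 2 min, 30 min, 1, 3, 6 h. Tissues weighed and counted; uptake as %ID/g, mean ± SD.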

[3] = Ratio of drug level in human PC3 cells xenografted in C.B.-17/Icr +/+ Jcl mouse to blood of C.B.-17/Icr +/+ Jcl mouse xenografted with human LNCAP and PC3 cells at 25.9 MBq, iv after 3 hrs; format: ADME, organism-based; conditions: PC3 tumour xenograft relative to blood
Method in brief: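 Mice (22–24 g) carried PC-3 (right shoulder) and LNCaP (left shoulder) tumors, raised by injecting 1–5 × 10⁶ cells in 1:1 PBS/Matrigel and used at about 5–10 mm diameter. [¹²⁵I]-tracer was given via the tail vein, n=4 per time point, and mice were decapitated at 2 min, 30 min, 1, 3 or 6 h. Tissues were weighed and γ-counted as %ID/g. Tumor/blood and tumor/muscle ratios were taken from %ID/g, mean ± SD.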

Heart [4] = test: Biodistribution in heart of C.B.-17/Icr +/+ Jcl mouse xenografted with human LNCAP and PC3 cells at 25.9 MBq, iv after 2 mins; format: ADME, organism-based; conditions: in vivo; method in brief: as §2
LNCaP [5] = test: Biodistribution in LNCAP cells in C.B.-17/Icr +/+ Jcl mouse xenografted with human LNCAP and PC3 cells at 25.9 MBq, iv after 30 mins in presence of 2-PMPA; format: ADME, organism-based; conditions: in vivo, 0.5 h
Method in brief: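 Blocking study: ¹²⁵I-labelled tracer coinjected iv by tail vein with 2-PMPA (50 mg/kg) in LNCaP/PC-3 xenograft-bearing mice (22–24 g). Mice decapitated 30 min after injection; tissues weighed and counted; uptake as %ID/g.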

Kidney = test: Biodistribution in kidney of C.B.-17/Icr […] Jcl mouse xenografted with human LNCAP and PC3 cells at 25.9 MBq, iv after 2 mins; format: ADME, organism-based; conditions: in vivo; method in brief: as §2
Thyroid gland = test: Biodistribution in thyroid of C.B.-17/Icr +/+ Jcl mouse xenografted with human LNCAP and PC3 cells at 25.9 MBq, iv after 2 mins; format: ADME, organism-based; conditions: in vivo; method in brief: as §1
LNCaP [6] = test: Biodistribution in LNCAP cells in C.B.-17/Icr +/+ Jcl mouse xenografted with human LNCAP and PC3 cells at 25.9 MBq, iv after 3 hrs; format: ADME, organism-based; conditions: in vivo; method in brief: as §2
Heart [7] = test: Biodistribution in heart of C.B.-17/Icr +/+ Jcl mouse xenografted with human LNCAP and PC3 cells at 25.9 MBq, iv after 30 mins; format: ADME, organism-based; conditions: in vivo, 0.5 h; method in brief: as §2
Liver [8] = test: Biodistribution in liver of C.B.-17/Icr […] Jcl mouse xenografted with human LNCAP and PC3 cells at 25.9 MBq, iv after 1 hr; format: ADME, organism-based; conditions: in vivo; method in brief: as §2
Liver [9] = test: Biodistribution in liver of C.B.-17/Icr […] Jcl mouse xenografted with human LNCAP and PC3 cells at 25.9 MBq, iv after 3 hrs; format: ADME, organism-based; conditions: in vivo; method in brief: as §2
Spleen [10] = test: Biodistribution in spleen of C.B.-17/Icr +/+ Jcl mouse xenografted with human LNCAP and PC3 cells at 25.9 MBq, iv after 2 mins; format: ADME, organism-based; conditions: in vivo; method in brief: as §1
Nucleic Acid = test: Ratio of drug level in human LNCAP cells xenografted in C.B.-17/Icr +/+ Jcl mouse to muscle of C.B.-17/Icr +/+ Jcl mouse xenografted with human LNCAP and PC3 cells at 25.9 MBq, iv after 6 hrs; format: ADME, organism-based; conditions: in vivo
Method in brief: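 Tumor-to-blood and tumor-to-muscle ratios were calculated from %ID/g values in ¹²⁵I-tracer biodistribution in LNCaP/PC-3 xenografted mice. Tail-vein dosing, n=4 per time point, sacrifice at 2 min, 30 min, 1, 3 or 6 h.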

Spleen [11] = test: Biodistribution in spleen of C.B.-17/Icr scid/scid Jcl mouse xenografted with human LNCAP and PC3 cells at 25.9 MBq, iv after 30 mins in presence of 2-PMPA; format: ADME, organism-based; conditions: in vivo, 0.5 h
Method in brief: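 Blocking study: the ¹²⁵I tracer was coinjected via the tail vein with 2-PMPA (50 mg/kg) into LNCaP/PC-3 tumor-bearing mice, 22–24 g. Mice were decapitated 30 min after injection. Tissues were weighed and counted, giving %ID/g.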

LNCaP [12] = test: Biodistribution in LNCAP cells in C.B.-17/Icr +/+ Jcl mouse xenografted with human LNCAP and PC3 cells at 25.9 MBq, iv after 30 mins; format: ADME, organism-based; conditions: in vivo, 0.5 h; method in brief: as §2
Intestine = test: Biodistribution in intestine of C.B.-17/Icr +/+ Jcl mouse xenografted with human LNCAP and PC3 cells at 25.9 MBq, iv after 3 hrs; format: ADME, organism-based; conditions: in vivo; method in brief: as §2
Blood = test: Biodistribution in blood of C.B.-17/Icr +/+ Jcl mouse xenografted with human LNCAP and PC3 cells at 25.9 MBq, iv after 1 hr; format: ADME, organism-based; conditions: in vivo; method in brief: as §2
Liver [13] = test: Biodistribution in liver of C.B.-17/Icr […] Jcl mouse xenografted with human LNCAP and PC3 cells at 25.9 MBq, iv after 2 mins; format: ADME, organism-based; conditions: in vivo; method in brief: as §2
Spleen [14] = test: Biodistribution in spleen of C.B.-17/Icr +/+ Jcl mouse xenografted with human LNCAP and PC3 cells at 25.9 MBq, iv after 30 mins; format: ADME, organism-based; conditions: in vivo, 0.5 h; method in brief: as §1

Sequence of Glutamate carboxypeptidase 2 (Q04609 whole entry): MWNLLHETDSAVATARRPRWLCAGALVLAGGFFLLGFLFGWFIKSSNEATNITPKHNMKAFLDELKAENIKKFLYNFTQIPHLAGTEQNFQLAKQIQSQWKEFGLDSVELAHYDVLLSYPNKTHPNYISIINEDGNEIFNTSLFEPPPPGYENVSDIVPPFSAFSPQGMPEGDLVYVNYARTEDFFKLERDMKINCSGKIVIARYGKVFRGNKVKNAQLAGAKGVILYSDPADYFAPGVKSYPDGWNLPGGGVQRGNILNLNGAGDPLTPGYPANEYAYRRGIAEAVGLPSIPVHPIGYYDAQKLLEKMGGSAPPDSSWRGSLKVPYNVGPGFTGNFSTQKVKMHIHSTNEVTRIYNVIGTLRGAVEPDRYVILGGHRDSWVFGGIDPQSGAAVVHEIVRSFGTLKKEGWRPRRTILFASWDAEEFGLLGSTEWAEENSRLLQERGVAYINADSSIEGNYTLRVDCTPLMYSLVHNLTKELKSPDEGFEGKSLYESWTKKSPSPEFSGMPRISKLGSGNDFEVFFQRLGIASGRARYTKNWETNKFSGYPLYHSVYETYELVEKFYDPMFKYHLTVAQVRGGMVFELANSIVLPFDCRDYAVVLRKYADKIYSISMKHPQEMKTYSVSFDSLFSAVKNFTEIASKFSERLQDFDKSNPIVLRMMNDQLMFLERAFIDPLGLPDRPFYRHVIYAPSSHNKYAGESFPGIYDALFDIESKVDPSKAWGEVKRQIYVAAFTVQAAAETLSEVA

Drug uptake (Lung): 0.9 % ID/g
Stability (Serum): Stable
Kd [1]: 7.8 nM
Drug uptake (Spleen [2]): 9.7 % ID/g
Drug uptake (PC-3): 0.3 % ID/g
Kp at 3 h [3]: 0.4
Drug uptake (Heart [4]): 5.4 % ID/g
Drug uptake (LNCaP [5]): Not Active
Drug uptake (Kidney): 68.1 % ID/g
Drug uptake (Thyroid gland): 0.02 %ID
Drug uptake (LNCaP [6]): 9.5 % ID/g
Drug uptake (Heart [7]): 2.1 % ID/g
Drug uptake (Liver [8]): 13.9 % ID/g
Drug uptake (Liver [9]): 9 % ID/g
Drug uptake (Spleen [10]): 12.5 % ID/g
Ratio (Nucleic Acid): 76.7
Drug uptake (Spleen [11]): Not Active
Drug uptake (LNCaP [12]): 9.5 % ID/g
Drug uptake (Intestine): 5.8 % ID/g
Drug uptake (Blood): 1 % ID/g
Drug uptake (Liver [13]): 22.5 % ID/g
Drug uptake (Spleen [14]): 43.3 % ID/g
SMILES: O=C(O)CC[C@H](NC(=O)N[C@@H](CSC1CC(=O)N(CCCC[C@H](NC(=O)CNC(=O)c2cccc([125I])c2)C(=O)O)C1=O)C(=O)O)C(=O)O (some centres not stated)
